The target in test [1] is T1, Serine/threonine-protein kinase Nek2 (Homo sapiens, UniProt P51955).
T1 sequence (P51955 whole entry): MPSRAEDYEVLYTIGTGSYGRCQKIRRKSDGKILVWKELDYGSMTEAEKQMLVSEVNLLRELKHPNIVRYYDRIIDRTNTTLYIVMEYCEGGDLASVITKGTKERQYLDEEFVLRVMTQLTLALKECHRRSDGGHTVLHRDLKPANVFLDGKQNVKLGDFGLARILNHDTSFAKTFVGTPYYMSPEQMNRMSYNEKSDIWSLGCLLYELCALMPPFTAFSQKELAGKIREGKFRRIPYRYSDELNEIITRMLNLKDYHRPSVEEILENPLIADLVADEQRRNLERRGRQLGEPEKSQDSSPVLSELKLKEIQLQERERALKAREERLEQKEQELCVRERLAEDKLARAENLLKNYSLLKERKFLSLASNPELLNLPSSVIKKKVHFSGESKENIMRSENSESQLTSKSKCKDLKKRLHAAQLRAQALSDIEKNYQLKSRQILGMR
Put plainly: Inhibition of human Nek2 in using [gamma-32P] ATP.

The target in test [2] is Cyclin-dependent kinase 1/cyclin B1 (Homo sapiens, UniProt P06493). Put plainly: Inhibition of human Cdk1/cyclinB using histone H1 as a substrate and [gamma-32P]ATP. Format: protein-complex assay.
Chain of Cyclin-dependent kinase 1/cyclin B1 (P06493 whole entry): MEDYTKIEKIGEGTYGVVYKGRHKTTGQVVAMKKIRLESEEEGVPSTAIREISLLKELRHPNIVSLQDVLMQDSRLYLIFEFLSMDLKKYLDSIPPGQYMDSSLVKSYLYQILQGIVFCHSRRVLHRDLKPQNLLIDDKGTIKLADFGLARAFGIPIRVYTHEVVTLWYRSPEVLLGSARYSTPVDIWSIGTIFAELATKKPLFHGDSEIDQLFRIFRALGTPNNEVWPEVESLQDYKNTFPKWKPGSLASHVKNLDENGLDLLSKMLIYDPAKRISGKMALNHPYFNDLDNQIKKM
Chain of Cyclin-dependent kinase 1/cyclin B1 (P14635 whole entry, further chain): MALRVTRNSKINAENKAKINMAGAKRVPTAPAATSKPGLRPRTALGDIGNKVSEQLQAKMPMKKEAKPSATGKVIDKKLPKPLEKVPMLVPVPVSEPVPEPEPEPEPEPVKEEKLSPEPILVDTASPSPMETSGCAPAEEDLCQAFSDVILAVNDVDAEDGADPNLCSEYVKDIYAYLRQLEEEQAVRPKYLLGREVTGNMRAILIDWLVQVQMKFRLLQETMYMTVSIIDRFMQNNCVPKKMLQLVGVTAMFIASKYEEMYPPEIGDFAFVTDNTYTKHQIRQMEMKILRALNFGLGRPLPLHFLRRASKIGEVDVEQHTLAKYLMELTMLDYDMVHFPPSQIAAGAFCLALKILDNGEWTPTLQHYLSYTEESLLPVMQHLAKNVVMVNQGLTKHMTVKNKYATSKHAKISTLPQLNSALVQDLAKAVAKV
Test [3] deals with A549. The experiment in a line: Antimitotic activity in monastrol-arrested human A549 cells assessed as cells that exit mitosis arrest at 5 uM after 45 mins by immunofluorescence microscopic analysis. Format: functional.
Test [4] addresses T2, Serine/threonine-protein kinase Nek2 (Homo sapiens) (UniProt P51955).
T2 sequence (whole entry): T1 sequence (P51955 whole entry)
The experiment in a line: Inhibition of human Nek2 at 5 uM using [gamma-32P] ATP.

Test [5] deals with Serine/threonine-protein kinase Nek2 (Homo sapiens, UniProt P51955, C22V). The experiment in a line: Inhibition of human Nek2 C22V mutant using [gamma-32P] ATP.
Chain of Serine/threonine-protein kinase Nek2 (Homo sapiens, UniProt P51955, C22V) (P51955 whole entry C22V, the tested form may be a part): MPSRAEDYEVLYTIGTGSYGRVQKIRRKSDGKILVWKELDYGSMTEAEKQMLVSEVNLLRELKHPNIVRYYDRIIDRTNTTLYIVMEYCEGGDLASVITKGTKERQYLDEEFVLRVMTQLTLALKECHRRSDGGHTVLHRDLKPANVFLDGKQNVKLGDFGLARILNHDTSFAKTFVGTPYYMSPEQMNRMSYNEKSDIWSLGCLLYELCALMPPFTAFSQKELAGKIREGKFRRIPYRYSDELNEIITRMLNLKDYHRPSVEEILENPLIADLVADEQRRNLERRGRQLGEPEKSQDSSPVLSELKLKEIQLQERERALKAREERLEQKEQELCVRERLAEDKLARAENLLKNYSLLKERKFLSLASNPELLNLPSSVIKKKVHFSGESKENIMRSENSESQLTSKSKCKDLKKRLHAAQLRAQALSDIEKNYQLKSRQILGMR
In test [6] the target is T2, Serine/threonine-protein kinase Nek2 (Homo sapiens). Put plainly: Induction of alkylation at Cys22 position of wild type human Nek2 kinase domain amino acid 1-271 at 500 nM by electrospray mass spectrometric analysis. Put shortly: (§1)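 WT or C22V Nek2 kinase domain (50 nM) incubated with 500 nM inhibitor in PBS pH 7.4, 5% DMSO, 5 h at room temperature. Acidified to pH 3 with HCl, then LC-MS on a C18 protein column with acetonitrile/formic acid gradient and ESI detection. Spectra deconvoluted to single masses of protein and adducts.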

Test [7] concerns T3, Serine/threonine-protein kinase Nek2 (Homo sapiens), P51955 [C22V].
T3 sequence (whole entry): T1 sequence (P51955 whole entry) with C22V
The experiment in a line: Induction of alkylation at Cys22 position of human Nek2 C22V mutant kinase domain amino acid 1-271 at 500 nM by electrospray mass spectrometric analysis. The gist of the method:
as §1

For another test, the species on record is Homo sapiens. The experiment in a line: Ratio of IC50 for human Nek2 to IC50 for human Cdk1/cyclinB. Put shortly: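 Nek2 (WT kinase domain, 15 nM) pre-incubated with inhibitor for 30 min at room temperature in HEPES pH 7.5, MgCl2, EDTA, BSA with 100 μM ATP and 3% DMSO. β-casein and [γ-32P]ATP were then added for a 30-min reaction. Cdk1/cyclin B (2 nM) was run the same way but with 38 μM ATP and histone H1 as substrate. Phosphorylation was read from nitrocellulose spots. IC50s are means of three determinations.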

Test [8] deals with A549. The experiment in a line: Induction of deffect in bipolar spindle assembly in human A549 cells at 5 uM after 30 mins in presence of Cdk1 inhibitor 19. Format: functional, cell-based. Put shortly:
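A549 cells on poly-lysine coverslips grown 24 h, held in late G2 with 5 μM 19 for 20 h, then given 5 μM test compound plus 5 μM 19 for 30 min. Washed twice into compound-free media, then 10 μM MG132 for 1 h. Fixed and immunostained for spindles and chromosomes. Bipolar spindles quantified in >160 cells/condition, mean ± SD of 3 experiments.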

Test [9] deals with A549. The experiment in a line: Effect on chromosome congression in human A549 cells at 5 uM after 30 mins in presence of Cdk1 inhibitor 19. Type of test: functional, cell-based.
Test [10] relates to A549. The experiment in a line: Reduction in total number of mitotic cells in human A549 cells at 5 uM after 30 mins in presence of Cdk1 inhibitor 19. Format: functional, cell-based.

This is an account of results in ChEMBL document CHEMBL1799934, “Irreversible Nek2 kinase inhibitors with cellular activity” (J Med Chem, 2011).

Molecules are shown by their SMILES. Where a chain is given by its changes, count along the chain named. Active and inactive are the calls of the source. No cut-off for these calls is given here.

Usually IC50 stands for the concentration at which inhibition is half-maximal. Regarding `C#CC(=O)Nc1ccc2c(c1)/C(=C/c1cnc[nH]1)C(=O)N2`, the values for the IC50 in test [1] and in [2] were 620 nM and less than 1 nM, respectively. In the test on A549 [3], the Activity turned out to be 80%.
In test [2], `CC#CC(=O)Nc1ccc2c(c1)/C(=C/c1[nH]c(CC)nc1C)C(=O)N2` showed a 50% inhibitory concentration (IC50) of more than 20000 nM. For the same molecule, the Activity in the test with A549 [3] was 33%.
By inhibition is commonly meant the share of the control response that was lost under treatment. Turning to `O=C1Nc2ccc(C(=O)CCl)cc2/C1=C/c1ccc[nH]1`, in test [4], the inhibition was determined as 80%. The results for the IC50 in [1], in test [5] and in test [2] were less than 6 nM, 14000 nM and 10 nM, respectively. The outcome in [6] was Active. Moreover, in [7], the outcome was inactive. In the test on A549 [3], the Activity came to 98%.
For the molecule `CCc1nc(C)c(/C=C2\C(=O)Nc3ccc(C(=O)CCl)cc32)[nH]1`, the IC50 in test [1] turned out to be 130 nM; in test [2] it was 2500 nM. Also, the Activity in the test on A549 [3] stood at 50%.
For `CCc1nc(C)c(/C=C2\C(=O)N(C)c3ccc(C(=O)CCl)cc32)[nH]1.Cl`, the Activity with A549 [3] was determined as 0.9%.
As for `C#CC(=O)Nc1ccc2c(c1)/C(=C/c1[nH]cnc1C)C(=O)N2`, the half-maximal inhibitory concentration (IC50) is 390 nM in test [1] and less than 1 nM in [2]. Also, the Ratio IC50 in the test listed under Homo sapiens came to 400. The Activity in the test on A549 [3] came to 99%.
As for `CCc1nc(C)c(/C=C2\C(=O)Nc3ccc(C(C)=O)cc32)[nH]1`, the IC50 in test [1] is more than 20000 nM; in [2], 3600 nM. For the same molecule, the Activity in the test with A549 [3] is given as 27%.
On to `O=C1Nc2ccc(C(=O)CCl)cc2/C1=C/c1cnc[nH]1`, for which the half-maximal inhibitory concentration (IC50) in test [1] was 60 nM; in [2] it was less than 1 nM. Also, in the test on A549 [3], the Activity is recorded as 92%.
The like results for `Cc1nc[nH]c1/C=C1\C(=O)Nc2ccc(C(=O)CCl)cc21` were, in that order, 20 nM, less than 1 nM and 100%.
In the case of `C=CC(=O)Nc1ccc2c(c1)/C(=C/c1ccc[nH]1)C(=O)N2`, in [4], the inhibition entry was “inactive”.
On to `C#CC(=O)Nc1ccc2c(c1)/C(=C/c1[nH]c(CC)nc1C)C(=O)N2C`, for which the IC50 in [1] and in [2] was more than 20000 nM throughout. Further, the Activity in the test on A549 [3] was 0%.
With `C#CC(=O)Nc1ccc2c(c1)/C(=C/c1ccc[nH]1)C(=O)N2`, the inhibition in [4] is 80%. For the same molecule, the IC50 in test [1] is 920 nM; in test [5], 20000 nM; in [2] it was 90 nM. In addition, the outcome in test [6] was Active. Besides, the outcome in test [7] was inactive. The Activity in the test on A549 [3] is given as 78%.
In turn, `C#CC(=O)Nc1ccc2c(c1)/C(=C/c1[nH]c(CC)nc1C)C(=O)N2` displayed an IC50 in test [2] of more than 20000 nM. Also, the outcome with A549 [8], with A549 [9] and in the test with A549 [10] was inactive.
